Here are results for 15 compounds from PMC4894846 (Nature cell biology, 2014).

The structures appear in SMILES notation. Values joined by “and” are separate entries in the source; they are usually repeats but may differ in a detail not shown here. Equal values may be shown once.

Usually IC50 stands for the concentration that inhibits the measured activity by half. One may read the Vss as the apparent volume that relates the amount in the body to the concentration in plasma or blood. The low end stands for confinement near the circulation, the high end for extensive tissue distribution. The Cmax is the maximum level reached in the sampled fluid or tissue. For orientation: Tmax means the time from dosing to the highest level.

The subject of series [1] is Pfa1 cells. As to the kind of experiment: Cell death elicited by ferroptosis-inducing agents. Format: cell-based, mouse. The conditions noted are these: for Induction of cell death through GSH depletion: Pfa1 cells; for Prevention of cell death elicited by FINs: erastin 2.5 μM, BSO 20 μM, RSL3 20 nM, DFO 10 μM, Fer1 0.1 μM, αToc 1 μM, Nec1 20 μM, Z-VAD-FMK 50 μM.
Series [2] concerns TAM-inducible Gpx4−/− cells (Pfa1). Briefly: Rescue of cell death induced by TAM-inducible Gpx4 deletion in Pfa1 cells. The conditions noted are these: 1 μM TAM, viability 72 h after knockout induction. Format: cell-based, mouse.
For a further series, the system named is Gpx4−/− cells. Briefly: Lipid peroxidation in Gpx4−/− cells. The conditions noted are these: 48 h after knockout induction; Liproxstatin-1 50 nM. Format: cell-based, mouse. In short, it runs like this: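 Gpx4 loss is induced in TAM-inducible Pfa1 cells grown in dishes in DMEM with 10% FBS. Test compound is present during induction. At 48 h after knockout induction, cells are washed, stained with BODIPY 581/591 C11 for 1 h, and probe oxidation is measured by flow cytometry.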

For the next series, the system named is HepG2 cells. As to the kind of experiment: Cytotoxicity in HepG2 cells. Format: cell-based. The settings on record: 72 h incubation. A digest of the protocol: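 Cells are incubated with increasing concentrations of the test compound for 72 h. Viability is then read with the AquaBluer live-cell indicator. TC50 is derived by curve fitting.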
The target of another series is hERG channel (Homo sapiens, UniProt Q12809). As to the kind of experiment: hERG patch clamp assay. Format: cell-based. The conditions noted are these: read-out: hERG patch clamp assay IC50.
Chain of hERG channel (Q12809 whole entry): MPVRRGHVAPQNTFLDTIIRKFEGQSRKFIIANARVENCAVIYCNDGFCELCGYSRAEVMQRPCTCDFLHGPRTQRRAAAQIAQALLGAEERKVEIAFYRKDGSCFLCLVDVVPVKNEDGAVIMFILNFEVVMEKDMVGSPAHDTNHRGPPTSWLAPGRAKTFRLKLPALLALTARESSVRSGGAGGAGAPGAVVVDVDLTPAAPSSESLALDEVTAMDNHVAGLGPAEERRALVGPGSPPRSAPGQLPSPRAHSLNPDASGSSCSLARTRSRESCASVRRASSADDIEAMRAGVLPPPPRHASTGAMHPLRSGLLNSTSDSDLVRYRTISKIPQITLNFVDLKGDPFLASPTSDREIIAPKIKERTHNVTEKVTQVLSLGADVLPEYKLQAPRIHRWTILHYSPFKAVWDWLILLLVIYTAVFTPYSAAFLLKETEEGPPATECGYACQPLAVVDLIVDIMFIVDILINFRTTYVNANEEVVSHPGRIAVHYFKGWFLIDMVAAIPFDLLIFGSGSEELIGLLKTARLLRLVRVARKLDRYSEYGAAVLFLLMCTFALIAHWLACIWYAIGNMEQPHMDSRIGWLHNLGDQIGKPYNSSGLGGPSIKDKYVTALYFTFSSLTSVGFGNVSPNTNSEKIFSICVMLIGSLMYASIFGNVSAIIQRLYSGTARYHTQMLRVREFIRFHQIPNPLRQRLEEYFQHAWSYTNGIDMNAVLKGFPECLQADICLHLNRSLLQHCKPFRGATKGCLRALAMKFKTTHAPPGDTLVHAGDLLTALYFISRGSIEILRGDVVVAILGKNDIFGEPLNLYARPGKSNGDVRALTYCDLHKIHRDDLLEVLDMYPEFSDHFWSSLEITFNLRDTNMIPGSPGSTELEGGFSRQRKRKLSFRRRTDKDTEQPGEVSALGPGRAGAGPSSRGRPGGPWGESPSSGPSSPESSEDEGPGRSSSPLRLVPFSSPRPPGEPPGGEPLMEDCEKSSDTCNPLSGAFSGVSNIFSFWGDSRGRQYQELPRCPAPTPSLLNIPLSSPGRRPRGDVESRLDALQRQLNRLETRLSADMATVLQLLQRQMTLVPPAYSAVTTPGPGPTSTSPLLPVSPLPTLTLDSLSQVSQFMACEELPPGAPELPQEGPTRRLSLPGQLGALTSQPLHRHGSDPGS
For the next series, the target named is CYP450 2C9 (Homo sapiens, UniProt P11712). As to the kind of experiment: CYP450 inhibition 2C9. The format is in vitro ADME. The settings on record: read-out: CYP450 inhibition 2C9 IC50.
Chain of CYP450 2C9 (P11712 whole entry): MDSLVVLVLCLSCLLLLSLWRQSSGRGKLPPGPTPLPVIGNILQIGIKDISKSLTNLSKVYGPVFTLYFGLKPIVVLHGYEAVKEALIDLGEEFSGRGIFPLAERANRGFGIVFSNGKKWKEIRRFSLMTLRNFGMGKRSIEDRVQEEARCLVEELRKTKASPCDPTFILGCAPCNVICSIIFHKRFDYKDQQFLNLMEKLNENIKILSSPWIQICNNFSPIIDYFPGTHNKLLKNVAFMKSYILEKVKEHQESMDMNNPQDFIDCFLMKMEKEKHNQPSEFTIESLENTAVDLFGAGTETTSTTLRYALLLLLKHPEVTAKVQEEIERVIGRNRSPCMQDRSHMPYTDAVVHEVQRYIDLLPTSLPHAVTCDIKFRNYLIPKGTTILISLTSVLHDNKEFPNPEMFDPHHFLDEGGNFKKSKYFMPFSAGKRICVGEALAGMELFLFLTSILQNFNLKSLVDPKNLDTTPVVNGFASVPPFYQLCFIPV
A further series deals with CYP450 2D6 (Homo sapiens, UniProt P10635). Briefly: CYP450 inhibition 2D6. The format is in vitro ADME. The settings on record: read-out: CYP450 inhibition 2D6 IC50.
Chain of CYP450 2D6 (P10635 whole entry): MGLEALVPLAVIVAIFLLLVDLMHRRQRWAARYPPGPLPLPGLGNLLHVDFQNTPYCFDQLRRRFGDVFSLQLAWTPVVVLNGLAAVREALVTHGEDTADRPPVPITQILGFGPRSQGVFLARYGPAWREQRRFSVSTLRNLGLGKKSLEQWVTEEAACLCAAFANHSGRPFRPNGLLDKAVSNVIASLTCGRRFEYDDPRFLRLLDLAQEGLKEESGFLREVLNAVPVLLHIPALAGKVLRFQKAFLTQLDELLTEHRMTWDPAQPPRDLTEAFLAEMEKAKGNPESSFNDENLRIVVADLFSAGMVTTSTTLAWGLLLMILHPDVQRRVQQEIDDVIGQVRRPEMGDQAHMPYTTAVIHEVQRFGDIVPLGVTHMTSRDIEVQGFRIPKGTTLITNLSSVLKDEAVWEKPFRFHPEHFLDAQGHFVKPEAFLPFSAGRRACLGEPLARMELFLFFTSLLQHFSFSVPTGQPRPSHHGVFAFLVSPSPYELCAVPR
In a further series the target is CYP450 3A4 (Homo sapiens, UniProt P08684). As to the kind of experiment: CYP450 inhibition 3A4. The format is in vitro ADME. The conditions noted are these: read-out: CYP450 inhibition 3A4 IC50.
Chain of CYP450 3A4 (P08684 whole entry): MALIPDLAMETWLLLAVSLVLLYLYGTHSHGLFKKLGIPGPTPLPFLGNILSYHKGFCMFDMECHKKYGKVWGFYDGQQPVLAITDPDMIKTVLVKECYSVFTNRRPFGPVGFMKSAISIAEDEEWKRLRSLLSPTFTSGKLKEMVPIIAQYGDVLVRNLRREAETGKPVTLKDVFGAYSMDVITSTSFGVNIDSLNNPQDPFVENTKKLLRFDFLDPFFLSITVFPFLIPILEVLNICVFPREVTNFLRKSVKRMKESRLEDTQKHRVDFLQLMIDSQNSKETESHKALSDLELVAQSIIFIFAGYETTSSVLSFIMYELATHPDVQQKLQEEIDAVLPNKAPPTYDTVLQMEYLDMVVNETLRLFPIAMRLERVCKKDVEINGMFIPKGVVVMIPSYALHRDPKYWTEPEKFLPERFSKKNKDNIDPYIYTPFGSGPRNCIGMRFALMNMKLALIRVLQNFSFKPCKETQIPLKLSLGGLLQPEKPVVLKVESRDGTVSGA
In another series the test system is CYP450 1A. As to the kind of experiment: CYP450 inhibition 1A. The format is in vitro ADME. The settings on record: read-out: CYP450 inhibition 1A IC50.
In a further series the target is CYP450 2C19 (Homo sapiens, UniProt P33261). As to the kind of experiment: CYP450 inhibition 2C19. The format is in vitro ADME. The settings on record: read-out: CYP450 inhibition 2C19 IC50.
Chain of CYP450 2C19 (P33261 whole entry): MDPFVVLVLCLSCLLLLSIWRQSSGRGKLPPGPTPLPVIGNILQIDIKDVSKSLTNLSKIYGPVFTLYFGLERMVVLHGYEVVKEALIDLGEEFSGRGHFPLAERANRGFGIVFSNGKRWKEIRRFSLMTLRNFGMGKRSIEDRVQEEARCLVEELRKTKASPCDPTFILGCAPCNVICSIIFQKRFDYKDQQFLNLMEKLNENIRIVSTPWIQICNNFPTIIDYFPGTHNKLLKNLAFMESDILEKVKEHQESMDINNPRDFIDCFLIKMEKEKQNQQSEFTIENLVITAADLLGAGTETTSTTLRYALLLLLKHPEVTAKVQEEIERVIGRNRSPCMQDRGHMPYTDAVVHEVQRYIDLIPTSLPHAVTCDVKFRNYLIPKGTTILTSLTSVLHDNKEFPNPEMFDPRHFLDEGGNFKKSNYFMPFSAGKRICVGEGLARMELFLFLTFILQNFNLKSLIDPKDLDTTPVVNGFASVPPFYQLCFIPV
The next series in a line: Mouse pharmacokinetics. Format: in vivo.
The subject of a further series is L929 cells. Briefly: TNFα/Z-VAD-FMK-induced necroptosis in L929 cells. Format: cell-based. The settings on record: Liproxstatin-1 1 μM; TNFα 5 ng ml^−1 + Z-VAD-FMK 50 μM; 8 h.
Series [3] relates to Pfa1 cells. As to the kind of experiment: Cell death induced by staurosporine and H2O2. The conditions noted are these: Liproxstatin-1 200 nM; staurosporine 0.2 μM, H2O2 200 μM; 24 h. Format: cell-based, mouse. A digest of the protocol: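 Gpx4-proficient (non-induced) Pfa1 mouse cells, kept in DMEM with 10% FBS. The test compound is given together with the death trigger: BSO 10 μM, erastin 1 μM or RSL3 0.5 μM, or staurosporine 0.2 μM or H2O2 200 μM. Viability is read 24 h after treatment. Mean ± s.d. of n = 3 wells; representative of at least four independent experiments.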

Series [4] has as its system primary human renal proximal tubule epithelial cells (HRPTEpiCs). As to the kind of experiment: Viability of HRPTEpiCs treated with RSL3. The format is cell-based. The settings on record: 24 h. A digest of the protocol:
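Primary human renal proximal tubule epithelial cells, cultured per supplier recommendations. Cells are exposed to RSL3 with or without test compound, and viability is read by AquaBluer 24 h after treatment. Mean ± s.d. of n = 3 wells; representative of three independent experiments.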

In the next series the test system is HRPTEpiCs. Briefly: RSL3-induced lipid oxidation in HRPTEpiCs. Format: cell-based, human. The settings on record: RSL3 0.2 μM; 24 h. In short, it runs like this: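 Primary human renal proximal tubule epithelial cells, cultured per supplier recommendations. Cells are treated with RSL3 (0.2 μM) with or without test compound. After 24 h, cells are stained with BODIPY 581/591 C11 for 1 h and lipid oxidation is measured by flow cytometry. Representative of four independent experiments.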

A further series deals with CreERT2;Gpx4fl/fl mice. As to the kind of experiment: In vivo rescue of TAM-induced CreERT2. On the set-up: species or system mouse. The conditions noted are these: 10 mg kg^−1 i.p. daily. A digest of the protocol:
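CreERT2;Gpx4fl/fl mice receive 0.5 mg TAM in Miglyol on days 1 and 3. From day 4, the test compound (10 mg kg−1) or vehicle (1% DMSO in PBS) is given i.p. once daily, with injections and scoring blinded. Survival is compared by log-rank/Gehan–Breslow–Wilcoxon tests (n = 12 vehicle, n = 13 treated; run twice). Kidney TUNEL+ cells are counted 9 days after TAM.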

The test system of another series is C57BL/6J mice. As to the kind of experiment: Hepatic ischaemia/reperfusion injury model. The settings on record: 90 min ischaemia, 24 h reperfusion. Format: in vivo, mouse. A digest of the protocol:
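Male C57BL/6J mice, 8–10 weeks old, 22–24 g, randomised; operators blinded. Under xylazine/ketamine, an atraumatic clip is placed across the portal vein, hepatic artery and bile duct above the right lateral lobe branch. Reperfusion follows 90 min of ischaemia. At 24 h, serum ALT/AST is measured and necrotic area is scored (n = 17 and n = 5). Mean ± s.e.m.; one-way ANOVA with Dunnett's post-test.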

The test system of series [5] is PZL cells (CreERT2;Gpx4fl/fl/Alox15−/−). As to the kind of experiment: Cell death on TAM-induced Gpx4 deficiency in PZL cells. Format: cell-based, mouse.
The next series has as its system Rip1−/− cells. As to the kind of experiment: FIN/RSL3-induced ferroptosis in Rip1−/− cells. Format: cell-based. The settings on record: RSL3 1 μM; 6 h pre-treatment; viability at 24 h.

Regarding `CCCCS(=N)(=O)CCC(N)C(=O)O` [BSO, L-buthionine sulphoximine], the “Induction of cell death through GSH depletion” value in the series on Pfa1 cells [1] is reported as “efficiently triggered rapid cell death”.
For `CC(=O)N(O)C/C=C/c1cccc(Oc2ccccc2)c1` [BWA4C], the “Rescue of cell death in response to Gpx4 deletion” value (shortened to “Rescue of cell death in response”) in series [2] was “prevented cell death”.
In the case of `CC(=O)N(O)CCCCCNC(=O)CCC(=O)N(O)CCCCCNC(=O)CCC(=O)N(O)CCCCCN` [DFO, deferoxamine], the “Rescue of cell death in response” value in [2] is “cell death could also be inhibited”. Besides, the “Prevention of cell death elicited by FINs” value (“Prevention … by FINs” below) in the series on Pfa1 cells [1] (24 h) is recorded as “can be prevented”. Further, the “Effect on lipid peroxidation (BODIPY 581/591 C11 oxidation)” value in the series on Gpx4−/− cells is on record as “could be ameliorated”.
For `CCOC(=O)c1ccc(NC2CCCCC2)c(N)c1` [Fer1, ferrostatin-1] the same measures were “rescued Gpx4^−/− cells from cell death”, “can be prevented” and “could be ameliorated”.
Regarding `Clc1cccc(CN=C2Nc3ccccc3NC23CCNCC3)c1` [Liproxstatin-1], the “Cytotoxicity in HepG2 cells TC50” value in the series with HepG2 cells amounted to 6 µM. Besides, on hERG channel, the IC50 is greater than 25 µM. Also, on CYP450 2C9, the IC50 is greater than 25 µM. Besides, on CYP450 2D6, the concentration for half-maximal inhibition (IC50) was 4.1 µM. For the same compound, on CYP450 3A4, the IC50 was greater than 25 µM. Moreover, the half-inhibitory concentration (IC50) in the series with CYP450 1A was greater than 25 µM. Also, the IC50 at CYP450 2C19 was greater than 25 µM. This compound also came in with a Bioavailability in “Mouse pharmacokinetics” of 52%. Further, in “Mouse pharmacokinetics” (i.v. 1 mg kg^−1), the C was 0.4 µg/mL; the “MRTINF (mean residence time extrapolated to infinity)” value was 4.9 h; the “Total Cl” value is 128 ml h^−1 and 66 ml min^−1 kg^−1; the V worked out at 849 mL. In the series “Mouse pharmacokinetics” (i.v. 1 mg kg^−1), this compound yielded a volume of distribution (Vss) of 629 mL and a t1/2 of 4.6 h. In “Mouse pharmacokinetics” (p.o. 5 mg kg^−1), the Cmax worked out at 80 ng/mL and the Tmax came to 2 h. For the same compound, the “Rescue of cell death in response” value in series [2] is given as “inhibit ferroptosis in the low nanomolar range”. The “Protection against FINs” value in the series on Pfa1 cells [1] (Liproxstatin-1 200 nM, BSO 10 μM, erastin 1 μM, RSL3 0.5 μM, 24 h) was “protects against FINs”. The “Effect on lipid peroxidation (BODIPY 581/591 C11 oxidation)” value with Gpx4−/− cells is “completely prevents lipid peroxidation”. Moreover, the Effect on necroptosis result with L929 cells was “does not prevent necroptosis”. For the same compound, the “Rescue of cell death induced by staurosporine and H2O2” value in the series with Pfa1 cells [3] is given as “fails to rescue cell death”. Also, the “Protection from RSL3-induced cell death” value in series [4] (Liproxstatin-1 100 nM) is reported as “able to protect”. Moreover, in the series on HRPTEpiCs, the “Effect on RSL3-induced BODIPY 581/591 C11 oxidation” value is given as “could be blocked”. In addition, the Median survival with CreERT2;Gpx4fl/fl mice (vehicle-treated 11 days, P <0.0001) was determined as 14 days. Further, the “TUNEL+ cells in kidney compared with vehicle” value with CreERT2;Gpx4fl/fl mice (day 9 after TAM treatment) was “strongly reduced number of TUNEL+ cells”. Besides, the “Tissue injury (AST/ALT, necrotic area)” value in the series on C57BL/6J mice was “mitigated tissue injury”.
As to `CCCCCCCCCCCCCCCCOCC(COCC(F)(F)F)OP(=O)(O)OC` (stereo not drawn) [MJ33], the “Rescue of cell death in response” value in series [2] is “prevented cell death”.
On the same count and under the same terms, for `CC(C)c1ccc2c(c1)c(SC(C)(C)C)c(CC(C)(C)C(=O)O)n2Cc1ccc(Cl)cc1` [MK886] the value was “prevented cell death”.
In the case of `CC(=O)N[C@@H](CS)C(=O)O` [NAC, N-acetylcysteine], the “Rescue of cell death of PZL cells on Gpx4 deficiency” value in series [5] is on record as “could not be rescued”.
With `CN1C(=O)C(Cc2c[nH]c3ccccc23)NC1=S` (stereo not drawn) [Nec1, necrostatin-1], the “Rescue of cell death in response” value in series [2] is “rescued Gpx4^−/− cells from cell death”. For the same compound, the “Prevention … by FINs” value in the series with Pfa1 cells [1] (24 h) is recorded as “can be prevented”. The “Prevention of ferroptosis in Rip1−/− cells” value in the series on Rip1−/− cells was “ferroptosis could be prevented”.
As to `CN1C(=O)NC(Cc2c[nH]c3c(Cl)cccc23)C1=O` (stereo not drawn) [Nec1s], the “Rescue of cell death in response” value in [2] was “did not protect”.
Consider `c1ccc2c(c1)SCc1c-2[nH]c2ccccc12` [PD146176], for which, in series [2], the “Rescue of cell death in response” value is “prevented cell death”.
As for `COC(=O)c1ccc([C@@H]2c3[nH]c4ccccc4c3C[C@@H](C(=O)OC)N2C(=O)CCl)cc1` [RSL3, (1S, 3R)-RSL3, reference compound], the “Induction of cell death in HRPTEpiCs” value in [4] is given as “efficiently triggered cell death”.
For `CCOc1ccccc1-n1c(C(C)N2CCN(C(=O)COc3ccc(Cl)cc3)CC2)nc2ccccc2c1=O` (stereo not drawn) [erastin], the “Induction of cell death through GSH depletion” value with Pfa1 cells [1] is “efficiently triggered rapid cell death”.
Regarding `CC(c1cc2ccccc2s1)N(O)C(N)=O` (stereo not drawn) [zileuton], in series [2], the “Rescue of cell death in response” value is recorded as “prevented cell death”.
As for `Cc1c(C)c2c(c(C)c1O)CC[C@@](C)(CCC[C@H](C)CCC[C@H](C)CCCC(C)C)O2` [αToc, α-tocopherol], the “Rescue of cell death in response” value in [2] was “cell death could also be inhibited”. Further, in the series on Pfa1 cells [1] (24 h), the “Prevention … by FINs” value is listed as “can be prevented”. The “Rescue of cell death of PZL cells on Gpx4 deficiency” value in series [5] is “rescued”.
